Results on one molecule are retold here after ChEMBL document CHEMBL1155077, “Kinesin spindle protein (KSP) inhibitors. 9. Discovery of (2S)-4-(2,5-difluorophenyl)-n-[(3R,4S)-3-fluoro-1-methylpiperidin-4-yl]-2-(hydroxymethyl)-N-methyl-2-phenyl-2,5-dihydro-1H-pyrrole-1-carboxamide (MK-0731) for the treatment of taxane-refractory cancer” (J Med Chem, 2008).

Activity calls are given as the source filed them.

Data set [1] can be described thus: Clearance in rat at 1 mg/kg, iv. Type of data set: ADME, organism-based. Further details: dose 1 mg/kg, route intravenous. The conditions noted are these: in vivo.
Data set [2] addresses T1, Kinesin heavy chain isoform 5A (Homo sapiens, UniProt Q12840).
T1 sequence (Q12840 whole entry): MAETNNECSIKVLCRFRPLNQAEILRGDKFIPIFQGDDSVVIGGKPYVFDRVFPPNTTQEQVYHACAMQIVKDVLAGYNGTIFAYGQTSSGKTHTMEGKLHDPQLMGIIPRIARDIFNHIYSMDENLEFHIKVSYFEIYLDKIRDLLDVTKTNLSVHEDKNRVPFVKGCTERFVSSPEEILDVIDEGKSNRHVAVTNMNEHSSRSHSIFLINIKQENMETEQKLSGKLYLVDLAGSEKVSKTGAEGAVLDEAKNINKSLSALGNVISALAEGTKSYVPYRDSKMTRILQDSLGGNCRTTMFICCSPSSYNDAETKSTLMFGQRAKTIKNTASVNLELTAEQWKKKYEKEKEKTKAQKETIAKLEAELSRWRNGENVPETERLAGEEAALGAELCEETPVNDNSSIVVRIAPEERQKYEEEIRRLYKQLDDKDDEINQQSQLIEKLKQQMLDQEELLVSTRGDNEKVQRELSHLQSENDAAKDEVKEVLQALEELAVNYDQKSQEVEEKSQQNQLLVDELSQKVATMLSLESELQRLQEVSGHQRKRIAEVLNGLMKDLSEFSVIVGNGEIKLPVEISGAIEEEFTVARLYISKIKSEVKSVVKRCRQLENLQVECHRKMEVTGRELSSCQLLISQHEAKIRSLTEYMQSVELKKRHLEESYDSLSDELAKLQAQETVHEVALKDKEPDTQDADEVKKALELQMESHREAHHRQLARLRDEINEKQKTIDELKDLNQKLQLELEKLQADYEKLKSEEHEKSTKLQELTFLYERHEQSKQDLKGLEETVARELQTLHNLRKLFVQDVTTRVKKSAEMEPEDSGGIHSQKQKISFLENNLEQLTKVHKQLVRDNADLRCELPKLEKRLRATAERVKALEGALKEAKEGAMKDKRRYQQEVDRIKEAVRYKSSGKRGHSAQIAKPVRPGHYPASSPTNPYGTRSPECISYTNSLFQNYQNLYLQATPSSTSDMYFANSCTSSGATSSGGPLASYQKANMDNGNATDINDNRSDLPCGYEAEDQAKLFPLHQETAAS
As to the kind of experiment: Inhibition of cloned human nKHC.

Data set [3] can be described thus: Volume of distribution at steady state in rhesus monkey at 0.4 mg/kg, iv. Type of data set: ADME, organism-based, Macaca mulatta. Also noted: dose 0.4 mg/kg, route intravenous. The note with it: in vivo, read-out: Vdss.
For data set [4], the species on record is Mus musculus. As to the kind of experiment: Toxicity in naive mouse assessed as neutopenia after 6 days. The note with it: in vivo, 144 h. Type of data set: organism-based. The method in brief:
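Naive mice dosed under protocols varying dose, vehicle and frequency, with survival as the end point; peripheral blood counts, including neutrophils, followed after dosing.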

Data set [5] concerns PTX10. As to the kind of experiment: Inhibition of tumor growth in paclitaxel-resistant human PTX10 cells carries tubulin mutation xenografted clr:NU/NU-nuBR mouse assessed as change in tumor volume at 100 mg/kg, sc administered q4d x 3 dosing schedule relative to control.
Data set [6] is described as follows: Half life in dog at 0.4 mg/kg, iv. Type of data set: ADME, organism-based, Canis lupus familiaris. Further details: dose 0.4 mg/kg, route intravenous. The note with it: in vivo.
The target of data set [7] is Kinesin-like protein KIF1B (Homo sapiens, UniProt O60333). Nature of the data set: Inhibition of cloned human Kif1B.
A short description of data set [8]: Effect on […] formation in human […] cells assessed as mitotic spindles at 50 nM after 16 hrs by fluorescence microscopy. Type of data set: functional. An outline of the steps: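 A2780 cells grown in slide chambers, exposed 16 h to 5 or 50 nM compound or 0.1% DMSO. Fixed/permeabilized in PIPES buffer pH 6.8 with Triton X-100 and 4% formaldehyde, blocked with 2% BSA, stained with anti-α-tubulin (DM1, 12 h 4 °C), FITC secondary and Hoechst 33342; spindles viewed by fluorescence microscopy.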

For data set [9], the target named is T2, Kinesin-like protein KIF2C (Homo sapiens, UniProt Q99661).
T2 sequence (Q99661 whole entry): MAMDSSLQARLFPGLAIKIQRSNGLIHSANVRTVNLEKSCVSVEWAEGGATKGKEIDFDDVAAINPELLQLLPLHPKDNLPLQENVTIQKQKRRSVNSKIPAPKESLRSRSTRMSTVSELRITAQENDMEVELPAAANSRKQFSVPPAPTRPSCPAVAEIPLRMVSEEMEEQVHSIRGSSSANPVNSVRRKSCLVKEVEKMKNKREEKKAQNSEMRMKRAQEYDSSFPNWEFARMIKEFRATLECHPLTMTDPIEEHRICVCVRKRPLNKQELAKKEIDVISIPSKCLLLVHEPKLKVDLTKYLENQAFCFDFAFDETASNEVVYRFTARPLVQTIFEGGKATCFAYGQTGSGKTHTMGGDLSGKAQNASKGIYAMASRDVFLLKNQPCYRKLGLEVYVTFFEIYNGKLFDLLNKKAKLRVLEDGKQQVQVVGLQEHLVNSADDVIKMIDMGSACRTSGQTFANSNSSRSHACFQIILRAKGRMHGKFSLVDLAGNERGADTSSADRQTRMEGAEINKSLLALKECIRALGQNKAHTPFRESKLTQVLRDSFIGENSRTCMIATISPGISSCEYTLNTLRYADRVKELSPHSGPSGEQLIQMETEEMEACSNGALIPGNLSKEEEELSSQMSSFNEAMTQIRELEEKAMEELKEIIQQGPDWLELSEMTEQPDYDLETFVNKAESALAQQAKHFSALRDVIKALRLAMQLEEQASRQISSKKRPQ
Nature of the data set: Inhibition of cloned human MCAK.

The test system of data set [10] is Rattus norvegicus. As to the kind of experiment: Acute toxicity in rat at 15 mg/kg, iv. Type of data set: organism-based. Further details: dose 15 mg/kg, route intravenous. The conditions noted are these: in vivo.
Data set [11] can be described thus: Induction of apoptosis in human […] cells assessed as caspase 3 activation after 48 hrs by fluorescent assay. Type of data set: functional, cell-based. The method in brief: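 A2780 cells seeded 20 000/well, grown overnight, then treated in triplicate 48 h with vehicle or compound, 300 to 0.415 nM (7-point, 3-fold series), 0.1% DMSO final.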

Kinesin-like protein KIF1B, sequence (O60333 whole entry): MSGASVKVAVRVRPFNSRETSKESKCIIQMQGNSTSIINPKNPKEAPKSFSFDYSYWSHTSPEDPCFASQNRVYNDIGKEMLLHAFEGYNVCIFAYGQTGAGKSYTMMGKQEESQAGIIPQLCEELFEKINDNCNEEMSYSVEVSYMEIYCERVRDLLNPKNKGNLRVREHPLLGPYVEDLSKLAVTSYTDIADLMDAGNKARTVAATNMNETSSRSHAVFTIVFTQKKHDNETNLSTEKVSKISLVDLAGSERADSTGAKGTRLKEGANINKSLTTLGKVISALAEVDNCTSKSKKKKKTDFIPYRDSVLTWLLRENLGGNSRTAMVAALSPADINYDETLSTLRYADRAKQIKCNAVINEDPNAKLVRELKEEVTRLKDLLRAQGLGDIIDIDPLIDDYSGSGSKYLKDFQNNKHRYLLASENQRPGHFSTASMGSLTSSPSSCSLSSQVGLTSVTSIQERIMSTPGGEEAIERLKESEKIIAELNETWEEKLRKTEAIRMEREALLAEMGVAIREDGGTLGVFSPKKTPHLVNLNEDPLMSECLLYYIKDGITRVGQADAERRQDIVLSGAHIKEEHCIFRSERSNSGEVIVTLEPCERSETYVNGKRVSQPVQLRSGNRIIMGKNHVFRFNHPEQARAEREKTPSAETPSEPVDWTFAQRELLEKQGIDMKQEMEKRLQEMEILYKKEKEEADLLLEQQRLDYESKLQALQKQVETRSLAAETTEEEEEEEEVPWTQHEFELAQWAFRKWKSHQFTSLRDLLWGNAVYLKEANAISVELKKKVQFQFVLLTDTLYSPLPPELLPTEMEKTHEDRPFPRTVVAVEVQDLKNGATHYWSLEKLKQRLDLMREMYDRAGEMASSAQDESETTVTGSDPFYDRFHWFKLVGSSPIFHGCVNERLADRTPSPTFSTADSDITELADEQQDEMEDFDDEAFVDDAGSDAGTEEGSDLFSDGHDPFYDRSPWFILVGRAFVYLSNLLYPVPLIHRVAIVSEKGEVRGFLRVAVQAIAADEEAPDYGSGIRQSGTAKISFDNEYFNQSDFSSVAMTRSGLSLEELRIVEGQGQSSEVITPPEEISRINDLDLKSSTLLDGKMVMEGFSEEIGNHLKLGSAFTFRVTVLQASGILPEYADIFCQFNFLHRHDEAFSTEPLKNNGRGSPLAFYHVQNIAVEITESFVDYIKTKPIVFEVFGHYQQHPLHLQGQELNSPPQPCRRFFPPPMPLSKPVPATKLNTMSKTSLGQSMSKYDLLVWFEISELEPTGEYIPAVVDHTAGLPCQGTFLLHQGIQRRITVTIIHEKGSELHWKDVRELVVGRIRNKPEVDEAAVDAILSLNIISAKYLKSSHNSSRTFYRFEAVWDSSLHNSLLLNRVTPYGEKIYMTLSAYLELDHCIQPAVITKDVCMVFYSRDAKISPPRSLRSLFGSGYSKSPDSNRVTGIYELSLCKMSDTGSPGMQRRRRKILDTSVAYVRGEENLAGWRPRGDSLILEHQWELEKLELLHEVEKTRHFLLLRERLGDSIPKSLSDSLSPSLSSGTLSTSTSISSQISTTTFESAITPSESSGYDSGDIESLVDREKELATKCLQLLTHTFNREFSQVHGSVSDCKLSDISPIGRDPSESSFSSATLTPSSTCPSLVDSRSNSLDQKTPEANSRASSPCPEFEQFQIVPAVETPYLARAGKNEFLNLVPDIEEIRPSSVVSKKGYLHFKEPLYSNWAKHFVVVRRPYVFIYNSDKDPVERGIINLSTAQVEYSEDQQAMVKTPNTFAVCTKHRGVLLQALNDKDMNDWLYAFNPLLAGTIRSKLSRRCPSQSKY

Turning to `CN1CC[C@H](N(C)C(=O)N2CC(c3cc(F)ccc3F)=C[C@@]2(CO)c2ccccc2)[C@H](F)C1`, the clearance in data set [1] was 66.7 mL/min/kg. Besides, the IC50 in data set [2], in data set [7] and in [9] was more than 50 µM throughout. In addition, in data set [3], the Vd amounted to 2.3 L/kg. Also, the Activity entry is listed as “Toxic” in data set [4], 90% in data set [8] and “Non-toxic” in [10]. Also, in data set [5], the outcome was Active. The molecule also showed a half-life in [6] of 2 h. Also, in [11], the EC50 was 0.0027 µM.

A word on the clearance: it is the volume of plasma or blood freed of the substance per unit of time. For orientation: IC50 means the midpoint of a concentration-inhibition curve. As a reminder, the half-life is the time needed for the level to fall by half in the phase considered. By EC50 is commonly meant the midpoint of the concentration-response curve.
